High-throughput results as filed in PubChem BioAssay.
Rows were chosen to be rich in hits. Some 2% of all compounds tested hit in one or more screens of this group.
NR1D1 modulator: modulators of human Rev-erb alpha DNA binding; AID 1259318; actives 0.79% (n = 370,000); P20393; activity, % at 10 µM; Rev-erbα–FITC-DNA binding, fluorescence polarization, 90 min;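 active means activity above about 14%, limit read from the data; passing the limit was not always enough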;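 further: 0% = DMSO wells with 35 nM protein and 100% = DMSO wells with 750 nM protein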
Target sequence (P20393 whole entry, looked up): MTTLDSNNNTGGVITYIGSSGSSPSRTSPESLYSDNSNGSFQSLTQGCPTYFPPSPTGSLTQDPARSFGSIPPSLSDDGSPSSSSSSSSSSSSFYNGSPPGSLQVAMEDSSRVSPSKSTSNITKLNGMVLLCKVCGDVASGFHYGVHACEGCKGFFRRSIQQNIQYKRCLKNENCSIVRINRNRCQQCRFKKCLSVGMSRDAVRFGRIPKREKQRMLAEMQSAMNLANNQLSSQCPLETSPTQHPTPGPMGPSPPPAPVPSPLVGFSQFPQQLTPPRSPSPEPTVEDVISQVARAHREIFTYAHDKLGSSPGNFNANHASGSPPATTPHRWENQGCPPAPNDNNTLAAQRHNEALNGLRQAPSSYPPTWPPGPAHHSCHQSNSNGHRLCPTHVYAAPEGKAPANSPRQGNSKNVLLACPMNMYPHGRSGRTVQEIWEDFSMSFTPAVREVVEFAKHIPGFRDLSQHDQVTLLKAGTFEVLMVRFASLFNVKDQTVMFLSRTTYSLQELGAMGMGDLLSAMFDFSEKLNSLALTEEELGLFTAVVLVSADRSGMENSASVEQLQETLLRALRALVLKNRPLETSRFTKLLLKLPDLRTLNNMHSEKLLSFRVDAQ
Neddyl block: inhibitors of human cullin neddylation; P61081+Q13564; TR-FRET cullin neddylation, biochemical; calls only at 25 µM; actives 0.58% (n = 360,000); AID 651699; in the data active means inhibition above about 36%
NR2E3 ag-1: activates human photoreceptor nuclear receptor NR2E3. Q9Y5X4. GST-NR2E3/biotin-RetCOR TR-FRET, 1536-well. inhibition of corepressor binding, % at 4.78 µM. actives 0.12% (n = 320,000);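 active means percent inhibition above the cutoff of mean plus 3 SD of all tested compounds, set per screening campaign, cut at about 20% in these data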;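 further: 0% = DMSO wells and 100% = biotin wells as full block of FRET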
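Material – GST-tagged NR2E3 plus biotinylated RetCOR corepressor · Quantity – NR2E3 fusion 1.35 nM · Times – 5 h incubation at 4 °C · Medium – pH 7.5 Tris-based buffer · Technique – TR-FRET, Eu(K)-anti-GST donor, streptavidin-D2 acceptor, ex 340, em 617/671 nm · Benchmarks – high control biotin, low control 0.6% DMSO · Format – 1536-well plates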
NR2E3 ag-2: human photoreceptor-specific nuclear receptor agonism | Q9Y5X4 | CHO-S Gal4-NCOR/VP16-NR2E3 two-hybrid, luciferase | inhibition of corepressor binding, % at 3.98 µM | actives 0.35% (n = 360,000);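 active means inhibition above the mean of all tested compounds plus 3 SD, cut at about 70% in these data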;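 further: 0% = DMSO with NR2E3 transfected cells and 100% = cells lacking NR2E3 construct; higher means lower luciferase signal from less NR2E3 corepressor binding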
PG9 binder: small molecules binding HIV-1 gp120 antibody PG9; TR-FRET gp120-PG9 antibody binding; inhibition, % at 6.7 µM; actives 0.43% (n = 360,000); AID 624416; in the data active means inhibition above about 8.5%
* marks the source's active call; other numbers are inactive results; i = inactive; . = not tested or not shown; + = active, no number.

SMILES	NR1D1 modulator	Neddyl block	NR2E3 ag-1	NR2E3 ag-2	PG9 binder
N#Cc1cc2c(nc1SCC(=O)Nc1nccs1)CCCCC2	22.9	i	15.3	-131.2	37.0*
COc1ccc(/C=C/C(=O)NC(=S)NNC(=O)c2cnccn2)cc1	-5.2	+	1.5	-10.5	0.3
Cc1nc(N)cc(C[n+]2csc(CCO)c2C)n1	-10.4	.	.	.	.
N#Cc1ccccc1OCC(=O)Nc1ccc2c(c1)OCCO2	-3.9	i	-1.4	-38.0	0.6
CCN1C(=O)c2cccc3c(S(=O)(=O)NCc4ccccc4)ccc1c23	2.4	+	0.5	4.8	-0.4
COc1ccc(CNC(=O)C(c2ccco2)N(C(=O)c2snc(C(N)=O)c2N)c2ccccc2OC)cc1 (centres undefined)	5.8	+	-1.1	-28.3	-2.2
CCn1c2ccccc2c2nc3ccccc3nc21	.	+	-1.6	-8.4	.
O=C(O)c1ccccc1/C=N/NC(=O)c1cc(-c2ccco2)nc2ccccc12	-28.8	+	1.3	-18.2	0.3
N#Cc1c(-c2ccc(Cl)cc2)n(O)c2ccccc12	.	.	.	98.5*	.
Nc1c2c(nc3ccn(Cc4ccccc4)c(=O)c13)CCC2	-4.3	+	2.0	-16.4	-1.1
CN1NC(=O)c2ccccc2NC1=S	0.6	.	.	.	0.9
Cc1nc(SCC(=O)NCc2ccco2)c2c3c(sc2n1)CCCC3	5.6	i	-0.2	-57.4	-0.9
Nc1ccn([C@@H]2O[C@H](C(=O)N[C@H](Cc3ccccc3)C(=O)N3CCSC3)[C@@H](O)[C@H]2O)c(=O)n1	2.0	.	.	.	-1.5
CCOC(=O)/C(=N\Nc1ccc(Br)cc1)N1CC(C)OC(C)C1 (centres undefined)	.	i	-0.4	76.6*	.
Nc1cc(C(=O)O)ccc1Nc1ccccc1	-0.1	+	-5.5	30.1	-12.3
Cc1cc(NC(c2cccnc2)c2ccc3cccnc3c2O)no1 (centres undefined)	-2.7	i	0.7	-12.0	-1.4
CSc1nc(C)cc(C)c1C#N	-2.1	i	0.1	-7.8	-1.5
Cc1sccc1C1C(C#N)=C(N)SC(N)=C1C#N	.	.	35.7*	.	.
CCc1cc2ccc(C)c(C)c2nc1SCC(=O)Nc1cc(C)on1	15.7	i	1.3	19.5	1.1
O=C(Nc1ccc(OCC(F)(F)C(F)F)c(C(F)(F)F)c1)c1ccccc1	1.2	i	0.2	-12.8	-1.6
Oc1ccccc1N1CCN(C(=S)Nc2ccc(SC(F)F)cc2)CC1	6.2	i	-2.2	20.3	-0.5
CCN(CC)c1ccc(/C=N/NC(=O)C(O)c2ccccc2)cc1 (centres undefined)	0.9	+	1.4	-25.0	-3.0
COc1ccc(-c2cc(C(=O)Nc3cc(C)n(Cc4ccc(Cl)cc4)n3)no2)cc1OC	6.8	+	2.7	-18.7	.
COc1cccc(NC(=O)CCC(=O)Nc2ccc3nc(N4CCOCC4)cc(C)c3c2)c1	-2.4	+	6.8	-91.4	-1.2
O=C(O)CCC1c2cc3c4cc2OC2Oc5cc6c(cc51)C(CCC(=O)O)c1cc5c7cc1OC(O6)c1cc6cc(c1)Oc1cc(cc(C(=O)O)c1)Oc1cc8cc(c1)C(Oc1cc(c(cc1C5CCC(=O)O)C3CCC(=O)O)OC(O4)c1cc(cc(c1)Oc1cc(cc(C(=O)O)c1)O8)Oc1cc(cc(C(=O)O)c1)Oc1cc(cc2c1)Oc1cc(cc(C(=O)O)c1)O6)O7 (centres undefined)	.	.	20.8*	.	.
SMILES	NR1D1 modulator	Neddyl block	NR2E3 ag-1	NR2E3 ag-2	PG9 binder
COc1ccc(-c2cc(C3CCN(c4ccc(C(C)=O)cc4[N+](=O)[O-])CC3)[nH]n2)cc1	2.8	i	-0.5	72.8*	-2.2
CC(=O)Nc1ccc2nc(-c3ccccn3)[nH]c2c1	-1.4	.	-1.2	-82.2	0.8
CC(C)c1ccc(/C=N/Nc2cc(N3CCOCC3)nc(N3CCOCC3)n2)cc1	-2.2	i	-3.7	21.6	-1.0
Cc1cc(C)n2nc(/C(C#N)=C/c3ccccn3)c(C#N)c2n1	0.1	+	2.6	-6.9	-0.9
Cc1ccc(C(=O)NC(=S)NNC(=O)c2ccccc2)cc1	2.6	i	2.3	-7.0	2.4
COC(=O)c1c(NC(=O)c2ccccc2)sc(C(N)=O)c1C	16.7	i	1.6	-12.2	0.5
CC(C)C[C@H]1COc2cccc(N3CCCC3)c2S(=O)(=O)N1	2.5	.	.	.	-0.3
C=C(C(=O)c1ccccc1)C(c1ccccc1)C(C)C(=O)c1ccccc1 (centres undefined)	-1.4	i	-0.3	4.8	-1.1
Cc1ccc(-n2c(SCC(=O)c3ccc4c(c3)OCO4)nc3ccccc3c2=O)cc1	-3.0	.	.	.	.
CS(=O)(=O)N(CC(=O)Nc1ccccc1Sc1ccccc1)c1ccc(F)cc1	1.8	i	-2.0	-2.5	14.4*
O=c1[nH]cnc2nc(-c3ccccc3)c(-c3ccccc3)nc12	1.8	+	4.7	-11.6	0.9
O=C(O)c1ccc(N/N=C/c2cc3cc4c(cc3nc2Cl)OCCO4)cc1	-1.2	+	0.0	-139.5	-5.7
CC(C)OCCCNc1ncnc2c1[nH]c1ccccc12	-2.7	+	-2.3	39.3	-1.3
Brc1ccc(CNc2ccc3ncccc3c2)cc1	0.2	+	.	16.1	-0.5
CCc1nc2ccc(C(=O)NCCCN3CCN(c4ccc(F)cc4)CC3)cc2nc1CC	0.0	i	2.3	0.3	0.8
O=C(C1CCN(c2ncnc3c2sc2cccc(F)c23)CC1)N1CCCCC1	-9.2	.	.	.	.
Cc1cc(C)nc(NC(=O)c2cc(-c3ccc4c(c3)OCO4)nc3ccccc23)c1	-5.7	+	1.7	-11.8	-0.7
O=C(O)c1ccc(N/N=C/c2cn(Cc3ccc(F)cc3)c3ccccc23)cc1	-0.7	+	0.0	-3.3	-2.8
NS(=O)(=O)c1ccc(CCNC(=O)c2ccc3nc4ccc(Cl)cc4c(=O)n3c2)cc1	-1.6	+	0.8	-10.6	-3.5
C=CCN1[C@H](Cc2ccccc2)COc2cccc(N3CCCC3)c2S1(=O)=O	7.5	.	.	.	.
c1ccc2nc(N3CCCC3)c(N3CCCC3)nc2c1	-2.1	+	0.6	3.7	-1.6
CN1CCc2c(sc3c2C(=O)NC(c2ccccn2)N3)C1 (centres undefined)	3.9	+	3.1	10.4	-1.3
CCCS(=O)(=O)NC(=O)C1(C)CCCN(C(=O)CSc2ccccc2)C1 (centres undefined)	-14.3	i	.	-3.0	-0.3
CCOC(=O)[C@]12CCCCC/C=C\1N(CCc1ccc(Cl)cc1)C(=O)[C@H]2CC(=O)N1CCOCC1	-2.0	.	.	.	.
CC1(C(=O)NS(=O)(=O)c2cccc(Cl)c2)CCN1C(=O)CCc1ccccc1 (centres undefined)	-6.6	i	.	-6.1	-0.9
SMILES	NR1D1 modulator	Neddyl block	NR2E3 ag-1	NR2E3 ag-2	PG9 binder
Cc1ccc(C(=O)NNC(=S)NC(=O)c2ccccc2)cc1	3.9	+	5.9	23.3	-2.1
Cc1ccc(S(=O)(=O)N2CC3=C(c4ccccc4)CC4(C)C(=O)C(C)(C)CC4=C3C2)cc1 (centres undefined)	-0.9	.	.	.	0.5
Cc1ccc(NC(=O)NNC(=O)CCn2nc(C)c([N+](=O)[O-])c2C)cc1C	-7.8	.	.	.	.
COc1cccc(CN2CCC2(C)C(=O)Nc2ccc3c(c2)CCN3C(C)=O)c1F (centres undefined)	3.8	i	.	3.8	0.0
COc1ccc(CN2CCC(CNC(=O)NC3CCC(C)CC3)CC2)cc1 (centres undefined)	-3.9	.	.	.	.
COc1ccc(C2CCCN2C(=O)Nc2ccc(C)c(C)c2)cc1OC (centres undefined)	3.9	i	1.1	-7.6	1.1
Nc1c(C(=O)NC2CC2)c2nc3ccccc3nc2n1-c1ccc2c(c1)OCO2	-5.5	+	3.0	6.4	-0.8
